Assays:
[1] = biological target: Tyrosine-protein kinase ZAP-70 (Homo sapiens) (UniProt P43403); experiment: Inhibition of ZAP70 at 3 uM
[2] = biological target: Death-associated protein kinase 3 (Homo sapiens) (UniProt O43293); experiment: Inhibition of DAPK3 at 3 uM
[3] = biological target: Calcium/calmodulin-dependent protein kinase type II subunit alpha (Homo sapiens) (UniProt Q9UQM7); experiment: Inhibition of CAMK2A at 3 uM
[4] = biological target: BDNF/NT-3 growth factors receptor (Homo sapiens) (UniProt Q16620); experiment: Inhibition of TRKB at 3 uM
[5] = biological target: Tyrosine-protein kinase Mer (Homo sapiens) (UniProt Q12866); experiment: Inhibition of MERTK at 3 uM
[6] = biological target: Mitogen-activated protein kinase kinase kinase kinase 3 (Homo sapiens) (UniProt Q8IVH8); experiment: Inhibition of MAP4K3 at 3 uM
[7] = biological target: Serine/threonine-protein kinase 17A (Homo sapiens) (UniProt Q9UEE5); experiment: Inhibition of DRAK1 at 3 uM
[8] = system: Proto-oncogene tyrosine-protein kinase receptor Ret (Homo sapiens), P07949 [V804L]; experiment: Inhibition of RET V804L mutant at 3 uM
[9] = biological target: Tyrosine-protein kinase CSK (Homo sapiens) (UniProt P41240); experiment: Inhibition of CSK at 3 uM
[10] = biological target: Mu-type opioid receptor (Homo sapiens) (UniProt P35372); experiment: Inhibition of human mu opioid receptor at 3 uM
Chain of Mu-type opioid receptor (Homo sapiens) (P35372 whole entry): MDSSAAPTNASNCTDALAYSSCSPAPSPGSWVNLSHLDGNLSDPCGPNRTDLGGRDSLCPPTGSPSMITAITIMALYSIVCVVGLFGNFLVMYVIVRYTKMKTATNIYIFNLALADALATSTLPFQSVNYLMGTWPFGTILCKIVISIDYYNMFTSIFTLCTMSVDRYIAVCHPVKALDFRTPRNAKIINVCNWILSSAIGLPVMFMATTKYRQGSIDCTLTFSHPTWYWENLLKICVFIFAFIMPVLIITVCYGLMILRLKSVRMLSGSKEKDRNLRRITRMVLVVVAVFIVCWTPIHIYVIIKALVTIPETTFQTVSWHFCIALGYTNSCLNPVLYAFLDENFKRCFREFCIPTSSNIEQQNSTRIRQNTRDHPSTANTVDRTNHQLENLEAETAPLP
Method in brief: (§1)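 Counter-screen binding/enzyme panel at single 3 μM, n=2; results as percent inhibition. Species per target as listed (rat NMDA, GABAA sites; human receptors, transporters; rabbit ACE).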

[11] = biological target: Bone morphogenetic protein receptor type-2 (Homo sapiens) (UniProt Q13873); experiment: Inhibition of BMPR2 at 3 uM
[12] = biological target: Cyclin-dependent kinase 11A (Homo sapiens) (UniProt Q9UQ88); experiment: Inhibition of CDC2L2 at 3 uM
[13] = biological target: Histamine H3 receptor (Homo sapiens) (UniProt Q9Y5N1); experiment: Inhibition of human histamine H3 receptor at 3 uM; method in brief: as §1
[14] = biological target: Tyrosine-protein kinase Blk (Homo sapiens) (UniProt P51451); experiment: Inhibition of BLK at 3 uM
[15] = biological target: Serine/threonine-protein kinase N2 (Homo sapiens) (UniProt Q16513); experiment: Inhibition of PKN2 at 3 uM
[16] = biological target: Endothelin receptor type B (Homo sapiens) (UniProt P24530); experiment: Inhibition of human endothelin ETB receptor at 3 uM; method in brief: as §1
Chain of Endothelin receptor type B (Homo sapiens) (P24530 whole entry): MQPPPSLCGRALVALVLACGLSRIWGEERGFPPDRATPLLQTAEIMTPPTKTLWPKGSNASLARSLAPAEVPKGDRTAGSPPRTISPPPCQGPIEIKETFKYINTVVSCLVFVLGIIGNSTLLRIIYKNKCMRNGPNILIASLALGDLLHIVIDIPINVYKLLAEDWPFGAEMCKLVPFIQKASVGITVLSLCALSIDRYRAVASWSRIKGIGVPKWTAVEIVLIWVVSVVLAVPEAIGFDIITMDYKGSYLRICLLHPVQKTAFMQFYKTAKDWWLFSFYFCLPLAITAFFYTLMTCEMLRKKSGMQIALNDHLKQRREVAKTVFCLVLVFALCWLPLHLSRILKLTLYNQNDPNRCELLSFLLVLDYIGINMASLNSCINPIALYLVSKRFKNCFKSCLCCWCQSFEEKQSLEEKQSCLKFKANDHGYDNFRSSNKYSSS

[17] = biological target: Tyrosine-protein kinase HCK (Homo sapiens) (UniProt P08631); experiment: Inhibition of HCK at 3 uM
Chain of Tyrosine-protein kinase HCK (Homo sapiens) (P08631 2-526 limits assumed): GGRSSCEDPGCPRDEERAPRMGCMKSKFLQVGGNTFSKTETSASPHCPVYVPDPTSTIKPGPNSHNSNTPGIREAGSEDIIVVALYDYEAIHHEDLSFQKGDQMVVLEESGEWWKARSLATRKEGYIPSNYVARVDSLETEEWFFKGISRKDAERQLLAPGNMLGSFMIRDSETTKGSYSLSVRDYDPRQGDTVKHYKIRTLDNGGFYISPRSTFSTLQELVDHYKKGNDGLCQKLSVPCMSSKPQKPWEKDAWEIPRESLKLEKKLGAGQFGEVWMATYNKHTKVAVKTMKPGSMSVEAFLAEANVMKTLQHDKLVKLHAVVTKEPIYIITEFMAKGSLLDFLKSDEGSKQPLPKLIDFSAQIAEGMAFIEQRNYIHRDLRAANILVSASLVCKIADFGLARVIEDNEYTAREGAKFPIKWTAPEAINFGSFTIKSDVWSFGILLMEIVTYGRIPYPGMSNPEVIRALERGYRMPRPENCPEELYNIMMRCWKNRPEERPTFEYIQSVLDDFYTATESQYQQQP

[18] = biological target: Cyclin-dependent kinase-like 2 (Homo sapiens) (UniProt Q92772); experiment: Inhibition of CDKL2 at 3 uM
[19] = biological target: Protein-tyrosine kinase 2-beta (Homo sapiens) (UniProt Q14289); experiment: Inhibition of PTK2B at 3 uM
[20] = biological target: Membrane-associated tyrosine- and threonine-specific cdc2-inhibitory kinase (Homo sapiens) (UniProt Q99640); experiment: Inhibition of PKMYT1 at 3 uM
[21] = biological target: Tyrosine-protein kinase Lyn (Homo sapiens) (UniProt P07948); experiment: Inhibition of LYN at 3 uM
Chain of Tyrosine-protein kinase Lyn (Homo sapiens) (P07948 2-512 limits assumed): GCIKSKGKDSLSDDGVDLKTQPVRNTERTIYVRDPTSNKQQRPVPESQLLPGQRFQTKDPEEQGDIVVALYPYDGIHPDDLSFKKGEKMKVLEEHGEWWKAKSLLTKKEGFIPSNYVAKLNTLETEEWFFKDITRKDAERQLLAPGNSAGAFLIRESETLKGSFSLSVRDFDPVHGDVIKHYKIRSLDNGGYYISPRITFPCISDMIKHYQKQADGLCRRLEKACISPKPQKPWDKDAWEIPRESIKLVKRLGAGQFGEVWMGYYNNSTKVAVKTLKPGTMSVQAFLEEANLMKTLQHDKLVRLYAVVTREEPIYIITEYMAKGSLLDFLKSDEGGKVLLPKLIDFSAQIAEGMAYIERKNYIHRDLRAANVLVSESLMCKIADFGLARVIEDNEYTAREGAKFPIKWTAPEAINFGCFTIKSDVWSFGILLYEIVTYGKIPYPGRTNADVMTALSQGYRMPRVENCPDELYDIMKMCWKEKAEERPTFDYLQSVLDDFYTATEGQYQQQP

[22] = biological target: TRAF2 and NCK-interacting protein kinase (Homo sapiens) (UniProt Q9UKE5); experiment: Inhibition of TNIK at 3 uM
[23] = biological target: Calcium/calmodulin-dependent protein kinase kinase 1 (Homo sapiens) (UniProt Q8N5S9); experiment: Inhibition of CAMKK1 at 3 uM
[24] = biological target: Interleukin-1 receptor-associated kinase 3 (Homo sapiens) (UniProt Q9Y616); experiment: Inhibition of IRAK3 at 3 uM
[25] = biological target: Myosin light chain kinase family member 4 (Homo sapiens) (UniProt Q86YV6); experiment: Inhibition of SgK085 at 3 uM
[26] = biological target: Tyrosine-protein kinase Tec (Homo sapiens) (UniProt P42680); experiment: Inhibition of TEC at 3 uM
[27] = biological target: Insulin receptor (Homo sapiens) (UniProt P06213); experiment: Inhibition of INSR at 3 uM
[28] = biological target: cAMP-dependent protein kinase catalytic subunit alpha (Homo sapiens) (UniProt P17612); experiment: Inhibition of PKAC-alpha at 3 uM
[29] = biological target: Serine/threonine-protein kinase PAK 3 (Homo sapiens) (UniProt O75914); experiment: Inhibition of PAK3 at 3 uM
[30] = biological target: Aurora kinase A (Homo sapiens) (UniProt O14965); experiment: Inhibition of AURKA at 3 uM
[31] = biological target: Death-associated protein kinase 1 (Homo sapiens) (UniProt P53355); experiment: Inhibition of DAPK1 at 3 uM
[32] = biological target: Myotonin-protein kinase (Homo sapiens) (UniProt Q09013); experiment: Inhibition of DMPK at 3 uM
[33] = biological target: Ankyrin repeat and protein kinase domain-containing protein 1 (Homo sapiens) (UniProt Q8NFD2); experiment: Inhibition of ANKK1 at 3 uM
Chain of Ankyrin repeat and protein kinase domain-containing protein 1 (Homo sapiens) (Q8NFD2 whole entry, the tested form may be a part): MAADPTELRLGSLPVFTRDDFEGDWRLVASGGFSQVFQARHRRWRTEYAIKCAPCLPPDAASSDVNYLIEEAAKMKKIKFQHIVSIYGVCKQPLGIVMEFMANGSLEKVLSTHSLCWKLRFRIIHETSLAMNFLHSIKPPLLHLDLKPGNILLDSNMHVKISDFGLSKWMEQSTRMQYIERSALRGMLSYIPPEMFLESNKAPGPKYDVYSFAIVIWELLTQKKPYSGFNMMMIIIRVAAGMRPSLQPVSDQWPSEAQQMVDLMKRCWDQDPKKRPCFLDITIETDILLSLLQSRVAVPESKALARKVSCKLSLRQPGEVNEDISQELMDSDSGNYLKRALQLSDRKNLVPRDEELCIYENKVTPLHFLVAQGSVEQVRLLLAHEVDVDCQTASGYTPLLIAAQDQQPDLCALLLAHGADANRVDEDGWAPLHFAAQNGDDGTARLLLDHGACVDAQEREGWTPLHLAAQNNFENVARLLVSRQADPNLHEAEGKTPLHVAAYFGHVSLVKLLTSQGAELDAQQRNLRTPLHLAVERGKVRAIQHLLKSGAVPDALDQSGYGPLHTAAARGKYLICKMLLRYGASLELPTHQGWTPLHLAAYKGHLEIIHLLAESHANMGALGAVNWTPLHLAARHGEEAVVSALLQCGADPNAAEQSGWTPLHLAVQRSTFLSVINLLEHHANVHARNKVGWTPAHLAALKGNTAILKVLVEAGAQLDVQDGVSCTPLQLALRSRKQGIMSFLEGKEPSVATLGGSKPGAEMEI

[34] = biological target: Macrophage-stimulating protein receptor (Homo sapiens) (UniProt Q04912); experiment: Inhibition of MST1R at 3 uM
[35] = biological target: MAP kinase-activated protein kinase 5 (Homo sapiens) (UniProt Q8IW41); experiment: Inhibition of MAPKAPK5 at 3 uM
[36] = biological target: Serine/threonine-protein kinase Nek2 (Homo sapiens) (UniProt P51955); experiment: Inhibition of NEK2 at 3 uM
[37] = biological target: Calcium/calmodulin-dependent protein kinase kinase 2 (Homo sapiens) (UniProt Q96RR4); experiment: Inhibition of CAMKK2 at 3 uM
Chain of Calcium/calmodulin-dependent protein kinase kinase 2 (Homo sapiens) (Q96RR4 2-588 limits assumed): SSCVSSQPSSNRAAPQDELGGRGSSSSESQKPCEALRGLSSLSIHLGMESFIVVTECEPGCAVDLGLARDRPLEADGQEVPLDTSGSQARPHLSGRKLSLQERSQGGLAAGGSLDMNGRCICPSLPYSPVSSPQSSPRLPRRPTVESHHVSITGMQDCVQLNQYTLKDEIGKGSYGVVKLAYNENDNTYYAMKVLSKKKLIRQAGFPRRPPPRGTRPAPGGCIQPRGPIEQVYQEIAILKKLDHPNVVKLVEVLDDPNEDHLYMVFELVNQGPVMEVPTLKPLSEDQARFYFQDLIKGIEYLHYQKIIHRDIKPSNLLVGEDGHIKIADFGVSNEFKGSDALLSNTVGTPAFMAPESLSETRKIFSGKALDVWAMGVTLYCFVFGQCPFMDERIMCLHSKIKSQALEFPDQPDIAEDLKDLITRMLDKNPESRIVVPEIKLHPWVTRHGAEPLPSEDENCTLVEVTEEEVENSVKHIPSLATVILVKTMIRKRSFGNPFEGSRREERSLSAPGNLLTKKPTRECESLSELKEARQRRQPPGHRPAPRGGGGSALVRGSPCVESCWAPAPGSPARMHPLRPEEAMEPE

[38] = biological target: Inhibitor of nuclear factor kappa-B kinase subunit beta (Homo sapiens) (UniProt O14920); experiment: Inhibition of IKK-beta at 3 uM
[39] = biological target: Serine/threonine-protein kinase 24 (Homo sapiens) (UniProt Q9Y6E0); experiment: Inhibition of MST3 at 3 uM
[40] = biological target: Uncharacterized serine/threonine-protein kinase SBK3 (Homo sapiens) (UniProt P0C264); experiment: Inhibition of SgK110 at 3 uM
[41] = biological target: D(1A) dopamine receptor (Homo sapiens) (UniProt P21728); experiment: Inhibition of human dopamine D1 receptor at 3 uM
[42] = biological target: Serine/threonine-protein kinase DCLK3 (Homo sapiens) (UniProt Q9C098); experiment: Inhibition of DCAMKL3 at 3 uM
[43] = biological target: Inhibitor of nuclear factor kappa-B kinase subunit epsilon (Homo sapiens) (UniProt Q14164); experiment: Inhibition of IKK-epsilon at 3 uM
[44] = biological target: Mitogen-activated protein kinase kinase kinase 9 (Homo sapiens) (UniProt P80192); experiment: Inhibition of MLK1 at 3 uM
Chain of Mitogen-activated protein kinase kinase kinase 9 (Homo sapiens) (P80192 whole entry, looked up): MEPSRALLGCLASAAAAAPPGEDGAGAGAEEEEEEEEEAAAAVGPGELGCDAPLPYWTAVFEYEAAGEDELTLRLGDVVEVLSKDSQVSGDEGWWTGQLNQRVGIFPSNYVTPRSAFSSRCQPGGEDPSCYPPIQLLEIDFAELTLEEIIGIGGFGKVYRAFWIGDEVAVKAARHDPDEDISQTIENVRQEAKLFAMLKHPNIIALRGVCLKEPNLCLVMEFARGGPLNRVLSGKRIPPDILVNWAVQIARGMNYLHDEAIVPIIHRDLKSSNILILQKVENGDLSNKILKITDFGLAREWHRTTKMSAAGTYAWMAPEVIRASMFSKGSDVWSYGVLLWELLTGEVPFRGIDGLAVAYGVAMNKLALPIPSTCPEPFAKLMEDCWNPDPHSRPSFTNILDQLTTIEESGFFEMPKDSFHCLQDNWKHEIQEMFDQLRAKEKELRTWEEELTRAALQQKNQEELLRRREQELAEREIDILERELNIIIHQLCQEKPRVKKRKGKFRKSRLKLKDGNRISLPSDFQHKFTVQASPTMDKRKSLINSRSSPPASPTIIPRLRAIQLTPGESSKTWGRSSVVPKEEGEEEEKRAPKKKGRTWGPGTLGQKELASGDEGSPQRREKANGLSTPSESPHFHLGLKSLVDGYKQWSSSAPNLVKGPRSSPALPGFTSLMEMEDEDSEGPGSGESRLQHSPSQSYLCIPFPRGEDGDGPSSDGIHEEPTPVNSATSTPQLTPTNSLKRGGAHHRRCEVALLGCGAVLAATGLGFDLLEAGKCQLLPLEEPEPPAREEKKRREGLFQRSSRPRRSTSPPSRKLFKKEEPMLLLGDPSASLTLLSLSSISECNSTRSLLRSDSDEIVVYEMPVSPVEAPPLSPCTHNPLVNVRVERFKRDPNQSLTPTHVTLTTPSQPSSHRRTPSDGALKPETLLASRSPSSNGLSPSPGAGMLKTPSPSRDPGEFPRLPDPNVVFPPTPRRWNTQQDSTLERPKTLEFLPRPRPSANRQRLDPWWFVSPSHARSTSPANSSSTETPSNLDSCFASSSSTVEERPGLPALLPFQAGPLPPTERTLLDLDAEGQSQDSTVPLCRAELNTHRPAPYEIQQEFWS

[45] = biological target: Ephrin type-B receptor 2 (Homo sapiens) (UniProt P29323); experiment: Inhibition of EPHB2 at 3 uM
Method in brief: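 Single-concentration kinase panel scoring: each value is the percentage of enzyme activity remaining relative to a DMSO-only control. An activity statistically indistinct from DMSO control was scored "no hit".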

Measured: inhibition

Chain of Tyrosine-protein kinase ZAP-70 (Homo sapiens) (P43403 whole entry): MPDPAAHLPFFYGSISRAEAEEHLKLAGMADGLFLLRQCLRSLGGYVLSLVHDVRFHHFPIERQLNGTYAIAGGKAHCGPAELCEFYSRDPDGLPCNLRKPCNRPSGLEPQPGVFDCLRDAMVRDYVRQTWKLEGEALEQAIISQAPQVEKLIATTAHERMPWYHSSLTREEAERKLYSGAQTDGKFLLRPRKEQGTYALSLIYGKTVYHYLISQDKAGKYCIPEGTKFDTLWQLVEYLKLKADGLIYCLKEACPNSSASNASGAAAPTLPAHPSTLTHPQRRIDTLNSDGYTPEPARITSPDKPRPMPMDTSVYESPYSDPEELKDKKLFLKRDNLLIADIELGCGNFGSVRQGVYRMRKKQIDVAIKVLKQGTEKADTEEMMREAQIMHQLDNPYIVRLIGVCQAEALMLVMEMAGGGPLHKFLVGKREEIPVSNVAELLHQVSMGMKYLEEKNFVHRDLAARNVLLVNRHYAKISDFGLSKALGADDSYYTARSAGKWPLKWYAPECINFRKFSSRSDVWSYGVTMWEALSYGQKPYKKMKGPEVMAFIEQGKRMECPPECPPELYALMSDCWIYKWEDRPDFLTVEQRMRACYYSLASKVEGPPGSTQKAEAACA

CN(C)CCOc1cc(-c2cn[nH]c2)ccc1NC(=O)C1COc2ccccc2O1 (stereo not given) [SR-3677]
< 10%: [1] | [2] | [3] | [4] | [5] | [6] | [7] | [8] | [9] | [11] | [12] | [14] | [15] | [17] | [18] | [19] | [20] | [21] | [22] | [23] | [24] | [25] | [26] | [27] | [28] | [29] | [30] | [31] | [32] | [33] | [34] | [35] | [36] | [37] | [38] | [39] | [40] | [42] | [43] | [44] | [45]
17%: [41]
-1%: [16]
-2%: [13]
5%: [10]

Source: ChEMBL document CHEMBL1142492 (J Med Chem, 2008)
